Test system: Fibroblast
Experiment: Multiplex assay against human fibroblast
Assay type: toxicity, cell-based
Summary of the method: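 At seeding, live cells were stained with Hoechst33342, BioTracker Green Microtubule Cytoskeleton Dye, MitoTracker Red and Annexin V Alexa Fluor 680. After compound addition they were imaged on a CQ1 microscope at 37°C and 5% CO2, and CellPathfinder machine-learning gating sorted them into Hoechst high-intensity objects or normal cells, with normal cells further split into healthy, pyknosed or fragmented nuclei and pyknosed cells into mitotic or apoptotic. Tubulin, mitochondrial-mass and membrane-permeability phenotypes are given as per cents of cells with healthy nuclei.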

[1] = 12 h, 1 µM, compound concentration 1 uM, replicate 1
[2] = 12 h, 1 µM, compound concentration 1 uM, replicate 2
[3] = 12 h, 10 µM, compound concentration 10 uM, replicate 1
[4] = 12 h, 10 µM, compound concentration 10 uM, replicate 2
[5] = 24 h, 1 µM, compound concentration 1 uM, replicate 1
[6] = 24 h, 1 µM, compound concentration 1 uM, replicate 2
[7] = 24 h, 10 µM, compound concentration 10 uM, replicate 1
[8] = 24 h, 10 µM, compound concentration 10 uM, replicate 2
[9] = 48 h, 1 µM, compound concentration 1 uM, replicate 1
[10] = 48 h, 1 µM, compound concentration 1 uM, replicate 2
[11] = 48 h, 10 µM, compound concentration 10 uM, replicate 1
[12] = 48 h, 10 µM, compound concentration 10 uM, replicate 2

## O=C(NCCN1CCC(n2c(=O)[nH]c3cc(Cl)ccc32)CC1)c1ccc(F)cc1 [HALOPEMIDE]
[1]
  Population Apoptotic (%): 32%
  Population Fragmented Nuclei (%): 11%
  Population Healthy Nuclei (%): 62%
  Population Hoechst High Intensity Objects (%): 0%
  Population Membrane Permeable-Phenotype (%): 1%
  Population Mitochondria Different-Phenotype (%): 10%
  Population Mitotic Cells (%): 67%
  Population Normal (%): 99%
  Population Pyknosed Nuclei (%): 26%
  Population Tubulin-Different-Phenotype (%): 29%
  Total Cell Count: 120
[2]
  Population Apoptotic (%): 44%
  Population Fragmented Nuclei (%): 27%
  Population Healthy Nuclei (%): 43%
  Population Hoechst High Intensity Objects (%): 7%
  Population Membrane Permeable-Phenotype (%): 10%
  Population Mitochondria Different-Phenotype (%): 0%
  Population Mitotic Cells (%): 56%
  Population Normal (%): 92%
  Population Pyknosed Nuclei (%): 29%
  Population Tubulin-Different-Phenotype (%): 56%
  Total Cell Count: 92
[3]
  Population Apoptotic (%): 55%
  Population Fragmented Nuclei (%): 15%
  Population Healthy Nuclei (%): 54%
  Population Hoechst High Intensity Objects (%): 3%
  Population Membrane Permeable-Phenotype (%): 0%
  Population Mitochondria Different-Phenotype (%): 17%
  Population Mitotic Cells (%): 44%
  Population Normal (%): 96%
  Population Pyknosed Nuclei (%): 30%
  Population Tubulin-Different-Phenotype (%): 77%
  Total Cell Count: 204
[4]
  Population Apoptotic (%): 31%
  Population Fragmented Nuclei (%): 24%
  Population Healthy Nuclei (%): 34%
  Population Hoechst High Intensity Objects (%): 4%
  Population Membrane Permeable-Phenotype (%): 6%
  Population Mitochondria Different-Phenotype (%): 14%
  Population Mitotic Cells (%): 68%
  Population Normal (%): 95%
  Population Pyknosed Nuclei (%): 41%
  Population Tubulin-Different-Phenotype (%): 87%
  Total Cell Count: 148
[5]
  Population Apoptotic (%): 58%
  Population Fragmented Nuclei (%): 16%
  Population Healthy Nuclei (%): 69%
  Population Hoechst High Intensity Objects (%): 3%
  Population Membrane Permeable-Phenotype (%): 1%
  Population Mitochondria Different-Phenotype (%): 9%
  Population Mitotic Cells (%): 41%
  Population Normal (%): 96%
  Population Pyknosed Nuclei (%): 13%
  Population Tubulin-Different-Phenotype (%): 38%
  Total Cell Count: 128
[6]
  Population Apoptotic (%): 37%
  Population Fragmented Nuclei (%): 32%
  Population Healthy Nuclei (%): 41%
  Population Hoechst High Intensity Objects (%): 10%
  Population Membrane Permeable-Phenotype (%): 5%
  Population Mitochondria Different-Phenotype (%): 8%
  Population Mitotic Cells (%): 62%
  Population Normal (%): 90%
  Population Pyknosed Nuclei (%): 26%
  Population Tubulin-Different-Phenotype (%): 59%
  Total Cell Count: 100
[7]
  Population Apoptotic (%): 67%
  Population Fragmented Nuclei (%): 23%
  Population Healthy Nuclei (%): 51%
  Population Hoechst High Intensity Objects (%): 5%
  Population Membrane Permeable-Phenotype (%): 0%
  Population Mitochondria Different-Phenotype (%): 28%
  Population Mitotic Cells (%): 32%
  Population Normal (%): 95%
  Population Pyknosed Nuclei (%): 24%
  Population Tubulin-Different-Phenotype (%): 78%
  Total Cell Count: 220
[8]
  Population Apoptotic (%): 41%
  Population Fragmented Nuclei (%): 26%
  Population Healthy Nuclei (%): 38%
  Population Hoechst High Intensity Objects (%): 6%
  Population Membrane Permeable-Phenotype (%): 12%
  Population Mitochondria Different-Phenotype (%): 32%
  Population Mitotic Cells (%): 58%
  Population Normal (%): 93%
  Population Pyknosed Nuclei (%): 35%
  Population Tubulin-Different-Phenotype (%): 94%
  Total Cell Count: 140
[9]
  Population Apoptotic (%): 52%
  Population Fragmented Nuclei (%): 14%
  Population Healthy Nuclei (%): 68%
  Population Hoechst High Intensity Objects (%): 3%
  Population Membrane Permeable-Phenotype (%): 4%
  Population Mitochondria Different-Phenotype (%): 7%
  Population Mitotic Cells (%): 47%
  Population Normal (%): 96%
  Population Pyknosed Nuclei (%): 17%
  Population Tubulin-Different-Phenotype (%): 36%
  Total Cell Count: 128
[10]
  Population Apoptotic (%): 35%
  Population Fragmented Nuclei (%): 38%
  Population Healthy Nuclei (%): 43%
  Population Hoechst High Intensity Objects (%): 4%
  Population Membrane Permeable-Phenotype (%): 14%
  Population Mitochondria Different-Phenotype (%): 4%
  Population Mitotic Cells (%): 64%
  Population Normal (%): 95%
  Population Tubulin-Different-Phenotype (%): 63%
  Total Cell Count: 99
[11]
  Population Apoptotic (%): 80%
  Population Fragmented Nuclei (%): 32%
  Population Healthy Nuclei (%): 50%
  Population Hoechst High Intensity Objects (%): 10%
  Population Membrane Permeable-Phenotype (%): 0%
  Population Mitochondria Different-Phenotype (%): 35%
  Population Mitotic Cells (%): 19%
  Population Normal (%): 89%
  Population Pyknosed Nuclei (%): 17%
  Population Tubulin-Different-Phenotype (%): 77%
  Total Cell Count: 229
[12]
  Population Apoptotic (%): 48%
  Population Fragmented Nuclei (%): 35%
  Population Healthy Nuclei (%): 45%
  Population Hoechst High Intensity Objects (%): 5%
  Population Membrane Permeable-Phenotype (%): 10%
  Population Mitochondria Different-Phenotype (%): 15%
  Population Mitotic Cells (%): 52%
  Population Normal (%): 94%
  Population Pyknosed Nuclei (%): 19%
  Population Tubulin-Different-Phenotype (%): 96%
  Total Cell Count: 136

— ChEMBL document CHEMBL5058577, “EUbOPEN Chemogenomics Library 2 (Multiplex)” (2022)
